Screening data: PubChem, The Scripps Research Institute Molecular Screening Center
GPR7 antag: blocks human GPR7 receptor signaling | actives 1.1% (n = 290,000) | GPR7-expressing cells, fluorescence antagonist assay | inhibition, % at 4.4 µM | P48145; in the data active = inhibition above about 16%, passing the limit was not always enough;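 note: cells stimulated with the agonist NPW; 0% = agonist with vehicle and 100% = vehicle without agonist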
Target sequence (P48145 whole entry, looked up): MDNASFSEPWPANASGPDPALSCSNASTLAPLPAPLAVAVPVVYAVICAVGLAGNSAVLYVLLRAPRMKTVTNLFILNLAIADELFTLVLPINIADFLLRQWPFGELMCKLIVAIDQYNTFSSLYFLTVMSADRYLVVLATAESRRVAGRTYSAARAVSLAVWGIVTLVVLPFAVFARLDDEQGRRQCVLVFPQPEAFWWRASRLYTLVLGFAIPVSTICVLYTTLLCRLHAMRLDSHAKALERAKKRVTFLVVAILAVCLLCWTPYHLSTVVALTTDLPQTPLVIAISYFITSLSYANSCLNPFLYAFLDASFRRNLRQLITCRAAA
TAAR1 antagonist: antagonists of human TAAR1 | actives 1.5% (n = 360,000) | inhibition, % at 3 µM | Q96RJ0 | CHO RD-HGA16 TAAR1, Fluo-8 calcium fluorescence, antagonist | AID 624466;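 active = inhibition above a per-plate cutoff, the mean inhibition of test compounds on that plate plus 3 SD, cut at about 49% in these data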;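 note: 0% = DMSO plus EC80 beta-PEA response and 100% = DMSO alone without agonist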
Target sequence (Q96RJ0 whole entry, looked up): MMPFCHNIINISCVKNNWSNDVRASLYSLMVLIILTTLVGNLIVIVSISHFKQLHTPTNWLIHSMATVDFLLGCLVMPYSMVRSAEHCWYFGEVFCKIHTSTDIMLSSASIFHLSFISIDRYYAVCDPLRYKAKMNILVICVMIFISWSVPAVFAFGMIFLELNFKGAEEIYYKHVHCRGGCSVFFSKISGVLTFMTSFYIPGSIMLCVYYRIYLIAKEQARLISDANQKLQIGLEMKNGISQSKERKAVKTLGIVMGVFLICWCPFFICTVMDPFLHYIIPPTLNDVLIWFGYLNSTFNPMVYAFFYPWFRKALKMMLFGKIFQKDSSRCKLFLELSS
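Material: RD-HGA16 CHO cells with stable hTAAR1 and Gα16; Dosing: single nominal final test compound concentration of 3 µM; Schedule: seeding 17-24 h prior, 75-min 37 °C, 30-min RT dye loading; Detection: kinetic Fluo-8 calcium fluorescence measurement; Measure: % inhibition from peak post-agonist over basal fluorescence ratio; Benchmarks: vehicle and agonist controls.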
CHO parental Ca: signal in parental CHO cells, OX1R antagonist counter-screen | inhibition, % at 5.6 µM | AID 463079 | actives 0.63% (n = 330,000) | parental CHO-K1, ATP-induced calcium, Fluo-8 fluorescence;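 active = inhibition above that plate's mean sample inhibition plus 3 SD, cut at about 26% in these data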;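 note: 0% = ATP-challenged DMSO wells and 100% = DMSO wells without ATP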
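Material: Parental CHO cells | Reagent: ATP | Compound dosing: Single nominal dose of 5.6 µM per compound | Detection: Intracellular calcium via Fluo-8 no-wash fluorescent dye | Read-out: % inhibition of ATP-induced calcium mobilization | Benchmarks: Low control ATP plus DMSO, high control DMSO only | Replicates: Singlicate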
TAAR1 ag: human TAAR1 agonism | activation, % at 3 µM | Q96RJ0 | CHO RD-HGA16 TAAR1, Fluo-8 calcium fluorescence; vehicle wells 0%, saturating PEA agonist 100% | actives 0.99% (n = 360,000) | AID 624467;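 active = activation above the mean activation of all test compounds in the run plus 3 SD, cut at about 38% in these data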
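System: CHO RD-HGA16 cells carrying human TAAR1 plus Gα16; Incubation: 17-24 h seeding, 75 min 37 °C dye, 30 min RT; Measured by: Fluo-8 fluorescence, 5 s baseline then 140 s kinetic read; Control set: DMSO and PEA EC100; Replication: single well for each compound.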
OX1R antag-1: human HCRTR1 antagonism; O43613; CHO/OX1R cells, Fluo-8 calcium fluorescence, orexin A; inhibition, % at 5 µM; actives 0.43% (n = 330,000);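 active = inhibition above its plate's threshold, mean inhibition of all tested compounds on the plate plus 3 SD, cut at about 37% in these data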;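 note: 0% = orexin A challenge wells and 100% = SB-334867-A antagonist wells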
OX1R antag-2: blocks the human orexin 1 receptor. O43613. OX1R-expressing cells, FRET antagonist read-out. inhibition, % at 6.6 µM. actives 1.8% (n = 330,000); in the data active = inhibition mostly above about 38%, no sharp cut-off; inactive = mostly below about 40%;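 note: 0% = agonist challenge alone and 100% = reference antagonist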
OX1R HTRF confirm: OX1R (human) antagonism, HTRF confirmed; shares compounds with OX1R antag-2; OX1R-expressing cells, HTRF antagonist assay; inhibition, % at 6.6 µM; actives 49% (n = 1,800); AID 492964; in the data active = inhibition above about 55%;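 note: CHO cells expressing OX1R stimulated with orexin A at about EC80; 0% = agonist challenge alone and 100% = reference antagonist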
CHO-K1 HTRF cnt: counter-screen: parental CHO-K1 HTRF response; shares compounds with OX1R antag-2; parental CHO-K1 cells, HTRF counterscreen; inhibition, % at 6.6 µM; actives 48% (n = 1,800); AID 493232; in the data active = inhibition above about 17%;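 note: 0% = agonist challenge with vehicle and 100% = vehicle alone without agonist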
The depositor's hits bear a star; . = no result given; + = active, no number. Compounds with a hit are over-represented: about 4.6% of the library has one in this group of screens.

SMILES	GPR7 antag	TAAR1 antagonist	CHO parental Ca	TAAR1 ag	OX1R antag-1	OX1R antag-2	OX1R HTRF confirm	CHO-K1 HTRF cnt
Cc1[nH]c2ccccc2c1/C=N/NC(=O)c1ccccc1	-5	-4	-15	1	-8	8	.	.
O=C(Nc1ccc(S(=O)(=O)Nc2ncccn2)cc1)c1ccccc1NS(=O)(=O)c1ccc(F)cc1	5	-4	3	2	-6	10	.	.
CN(CC(=O)Nc1ccc(S(=O)(=O)N2CCOCC2)cc1)Cc1ccc(F)cc1	.	1	-2	2	5	-1	.	.
Clc1nnc(N/N=C/c2ccccc2)c2ccccc12	-11	7	-30	11	-11	14	.	.
O=c1cc(/C=C/c2c(F)cccc2Cl)[nH]c2ccccc12	-2	-12	-8	1	23	90*	90*	2
Cc1ccc(N(C(=O)CNC(=O)c2ccco2)C(C(=O)NC2CCCC2)c2cccnc2)cc1F (stereo not given)	-5	-16	-11	4	-22	13	.	.
c1cncc(-c2nnc(-c3cccnc3)nn2)c1	1	-5	-6	5	-2	88*	39	28*
COc1ccc(C(=O)c2ccccc2)c2c(O)ccc(C(=O)c3ccccc3)c12	-5	11	6	13	18	104*	60*	6
O=C1OCC(c2ccccc2)=C1c1ccccc1	-22	4	-9	-1	-14	13	.	.
O=C(NNc1c2ccccc2nc2ccccc12)c1ccccc1Cl	-7	-10	1	2	-14	83*	50	-1
CC(C)C[C@H](NC(=O)N1CC(=O)Nc2ccccc21)C(=O)N[C@@H](Cc1c[nH]c2ccccc12)C(=O)O	-4	-12	0	1	20	82*	44	5
CCC(C)(C)NC(=O)C(c1ccncc1)N(Cc1ccc(C)cc1)C(=O)c1csnn1 (stereo not given)	-9	-12	-26	2	-39	8	.	.
CC(=O)Oc1c(-c2ccc(Br)o2)oc2ccccc2c1=O	9	4	-1	0	24	83*	84*	3
O=C1C(=O)c2ccccc2C([O-])=C1[n+]1ccccc1	-6	-22	-10	3	-13	171*	60*	108*
COc1ccc(C(=O)Nc2ccc(Cn3ccnc3)cc2)cc1OC	-14	1	-1	1	0	12	.	.
CCC(C)NS(=O)(=O)c1ccc(NS(=O)(=O)c2ccc(F)cc2)cc1 (stereo not given)	13	14	-11	7	-11	14	.	.
Cc1cc(C(=O)N/N=C/c2ccc([N+](=O)[O-])o2)c(C)o1	-17	-10	-5	-1	8	32	.	.
CCC1=Nc2ccccc2-c2nnc(SC)nc2O1	-7	-27	-12	0	-17	197*	68*	95*
O=C(CN1C(=O)c2ccc([N+](=O)[O-])cc2C1=O)NCc1ccco1	-4	9	-1	0	-11	88*	46	53*
COc1ccc(-c2ccc(N)[n+](CCCC(=O)O)n2)cc1	.	16	-8	0	-4	41	.	.
COc1ccc(C(=O)NC(=S)NCc2ccco2)cc1	-3	-44	-4	1	-13	15	.	.
COc1ccccc1NC(=O)COC(=O)CCC(=O)c1cccs1	.	-20	.	1	.	.	.	.
Cc1ccc(-c2nc(C(=O)NCCCN(C)C)cc3c2[nH]c2ccccc23)cc1	10	-13	-1	-1	-15	10	.	.
Cc1ccc[n+](-c2nc3ccccc3nc2C(=C=[N-])C#N)c1	-9	-17	4	2	5	96*	36	41*
Cc1cc(=O)[nH]c(N/N=C/c2c(C)oc3ccccc23)n1	1	-17	-13	2	-9	77*	85*	6
SMILES	GPR7 antag	TAAR1 antagonist	CHO parental Ca	TAAR1 ag	OX1R antag-1	OX1R antag-2	OX1R HTRF confirm	CHO-K1 HTRF cnt
COc1ccc2nc(NC(=O)C3CCCN3S(=O)(=O)c3ccc(C)cc3)sc2c1 (stereo not given)	-22	-11	-7	3	11	80*	50	7
O=C(NCCCN1CCOCC1)c1ccc(Cl)cc1[N+](=O)[O-]	-4	19	-6	1	-19	106*	36	7
CN(CC(=O)Nc1ccc2c(c1)OCCO2)Cc1nc2ccccc2c(=O)[nH]1	.	-1	-19	0	-9	2	.	.
O=C(CCS(=O)(=O)c1cccc2nonc12)N1CCN(c2ccc(F)cc2)CC1	-3	11	-3	0	-10	97*	27	24*
NC(=O)C1CCN(C(=O)c2ccc3c(c2)S(=O)(=O)c2ccccc2C3=O)CC1	-14	-13	-6	1	-10	88*	60*	70*
Cc1ccc(S(=O)(=O)CCC(=O)OCCOc2ccc(Br)cc2)cc1	.	5	.	0	.	.	.	.
Cc1ccc(NC(=O)COc2ccccc2)cc1S(=O)(=O)N1CCCCC1	.	12	.	4	.	.	.	.
CSc1nnc2c(n1)OC(C)=Nc1ccccc1-2	-2	-10	0	10	-9	79*	60*	101*
O=C(N=Nc1c(O)[nH]c2ccccc12)c1ccco1	-7	0	-1	9	-10	113*	99*	55*
COc1ccc(C(=O)Nc2nc(-c3cccs3)cs2)cc1	-1	7	-15	5	-7	90*	65*	20*
COC(=O)C(C#N)(CCC(=O)c1ccccc1)CCC(=O)c1ccccc1	.	-12	.	1	.	.	.	.
COC(=O)c1cc(-c2ccc(OC)cc2F)nc2nc(SC)[nH]c(=O)c12	-4	-2	-7	-1	-23	8	.	.
O=c1c2ccccc2nc2c3ccccc3c(NCc3ccccn3)nn12	-6	11	-18	9	4	90*	88*	7
CC(NC(=O)c1ccccc1NC(=O)CN1CCN(c2ccccc2O)CC1)c1ccccc1 (stereo not given)	.	36	-28	25	4	4	.	.
COCc1[nH]nc2c1C(c1ccc(F)cc1)N(Cc1ccccc1)C2=O (stereo not given)	.	-5	.	3	.	.	.	.
COc1cc(/C=N/NC(=O)c2sc3nc(C)cc(C)c3c2N)ccc1O	-2	34	-11	8	26	100*	98*	25*
